Source: ChEMBL document CHEMBL4706740, “Structure-Activity Study of Nitazoxanide Derivatives as Novel STAT3 Pathway Inhibitors” (ACS Med Chem Lett, 2021)
The source made the active and inactive calls. The calls are words filed in the database; no cut-off is given here.

What was measured:
[1] = Elimination Half life in Sprague-Dawley rat at 25 mg/kg, IG; type: ADME, organism-based; conditions: in vivo, po, read-out: beta t1/2 (converted)
Method in brief: (§1)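 Rats, n = 3 per group, received a single dose either intragastrically (25 mg/kg) or intravenously (5 mg/kg). Plasma concentration–time curves were used to derive t1/2α, t1/2β, Vd/F, CL/F, AUC0–∞, Tmax and Cmax. Absolute oral bioavailability was calculated from the ig and iv data.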

[2] = Cytotoxicity against human HEK 293T cells assessed as cell growth inhibition at 50 uM measured after 48 hrs by MTT assay; type: cell-based
[3] = Apparent volume of distribution in Sprague-Dawley rat at 5 mg/kg, iv; type: ADME, organism-based; conditions: in vivo; method in brief: as §1
A549 = experiment: Antiproliferative activity against human A549 cells assessed as cell growth inhibition measured after 48 hrs by MTT assay; type: functional, cell-based; conditions: A549, 48 h
[4] = AUC (0 to infinity) in Sprague-Dawley rat at 25 mg/kg, IG; type: ADME, organism-based; design: route […], time infinity, dose 25 mg/kg; conditions: in vivo, po; method in brief: as §1
HT-29 = experiment: Antiproliferative activity against human HT29 cells assessed as cell growth inhibition measured after 48 hrs by MTT assay; type: functional, cell-based; conditions: HT-29, 48 h
[5] = Antiproliferative activity against human A375 cells assessed as cell growth inhibition measured after 48 hrs by MTT assay; type: functional, cell-based; conditions: A-375, 48 h
[6] = biological target: T1, Signal transducer and activator of transcription 5A (Homo sapiens) (UniProt P42229); experiment: Inhibition of STAT5 (unknown origin)
T1 sequence (whole entry): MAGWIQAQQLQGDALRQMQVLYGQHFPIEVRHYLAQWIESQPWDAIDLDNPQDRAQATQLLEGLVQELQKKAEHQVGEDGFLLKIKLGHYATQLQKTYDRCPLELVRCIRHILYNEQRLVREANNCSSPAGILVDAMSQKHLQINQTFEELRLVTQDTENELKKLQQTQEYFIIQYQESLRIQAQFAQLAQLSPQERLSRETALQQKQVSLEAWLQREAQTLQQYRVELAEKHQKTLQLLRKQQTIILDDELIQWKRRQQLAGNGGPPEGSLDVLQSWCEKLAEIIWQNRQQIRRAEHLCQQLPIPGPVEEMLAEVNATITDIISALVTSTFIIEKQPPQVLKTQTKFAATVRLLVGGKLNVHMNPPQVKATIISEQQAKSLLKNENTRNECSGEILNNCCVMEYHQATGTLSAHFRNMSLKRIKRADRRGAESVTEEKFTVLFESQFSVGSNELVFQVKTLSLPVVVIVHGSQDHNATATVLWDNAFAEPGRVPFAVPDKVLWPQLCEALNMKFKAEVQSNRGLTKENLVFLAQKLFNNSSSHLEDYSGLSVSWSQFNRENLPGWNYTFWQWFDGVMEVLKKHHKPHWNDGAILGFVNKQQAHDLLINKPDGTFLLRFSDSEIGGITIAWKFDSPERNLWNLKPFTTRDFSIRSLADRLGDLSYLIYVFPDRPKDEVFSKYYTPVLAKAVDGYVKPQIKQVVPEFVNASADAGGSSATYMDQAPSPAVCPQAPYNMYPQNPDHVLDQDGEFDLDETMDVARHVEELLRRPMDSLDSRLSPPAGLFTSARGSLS

[7] = biological target: Signal transducer and activator of transcription 3 (Homo sapiens) (UniProt P40763); experiment: Binding affinity to GST-tagged human STAT3 using 5-carboxyfluorescein labelled peptide incubated for 1 hr by fluorescence polarization assay
Chain of Signal transducer and activator of transcription 3 (Homo sapiens) (P40763 whole entry): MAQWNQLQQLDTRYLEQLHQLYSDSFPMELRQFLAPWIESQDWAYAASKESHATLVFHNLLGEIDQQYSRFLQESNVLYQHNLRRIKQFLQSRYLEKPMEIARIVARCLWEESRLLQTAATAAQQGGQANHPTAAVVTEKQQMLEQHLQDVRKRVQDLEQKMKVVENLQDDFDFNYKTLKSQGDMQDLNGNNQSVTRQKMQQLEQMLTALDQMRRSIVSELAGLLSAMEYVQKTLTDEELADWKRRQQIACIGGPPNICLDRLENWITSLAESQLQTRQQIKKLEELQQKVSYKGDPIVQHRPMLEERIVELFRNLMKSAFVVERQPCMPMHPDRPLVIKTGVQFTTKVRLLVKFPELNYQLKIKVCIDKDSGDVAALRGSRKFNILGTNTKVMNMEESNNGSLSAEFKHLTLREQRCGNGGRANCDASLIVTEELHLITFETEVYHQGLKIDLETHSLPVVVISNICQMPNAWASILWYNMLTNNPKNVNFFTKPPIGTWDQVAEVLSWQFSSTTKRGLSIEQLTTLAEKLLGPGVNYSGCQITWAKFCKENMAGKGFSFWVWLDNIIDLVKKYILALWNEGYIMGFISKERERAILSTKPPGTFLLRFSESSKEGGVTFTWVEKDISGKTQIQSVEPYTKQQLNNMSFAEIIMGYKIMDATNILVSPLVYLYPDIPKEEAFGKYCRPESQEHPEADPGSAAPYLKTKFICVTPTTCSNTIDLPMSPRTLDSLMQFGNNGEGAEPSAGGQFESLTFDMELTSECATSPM

[8] = Tmax in Sprague-Dawley rat at 25 mg/kg, IG; type: ADME, organism-based; conditions: in vivo, po
[9] = Absolute bioavailability in Sprague-Dawley rat at 25 mg/kg, IG; type: ADME, organism-based; conditions: in vivo, po; method in brief: as §1
HeLa [10] = experiment: Induction of apoptosis in human HeLa cells assessed as early apoptotic cells at 20 uM incubated for 24 hrs by Annexin V-FITC/PI staining based flow cytometry (reference value: 2.84%); type: functional
HeLa [11] = experiment: Effect on Jak2 level in human Hela cells upto 80 uM after 24 hrs by Western blot analysis; type: functional, cell-based; conditions: dose microM <=80, time […]
HeLa [12] = experiment: Effect on Src level in human Hela cells upto 80 uM after 24 hrs by Western blot analysis; type: functional, cell-based; conditions: dose microM <=80, time […]
[13] = Cmax in Sprague-Dawley rat at 25 mg/kg, IG; type: ADME, organism-based; design: route […], dose 25 mg/kg; conditions: in vivo, po; method in brief: as §1
HeLa [14] = experiment: Induction of cell cycle arrest in human HeLa cells assessed as accumulation at S phase at 10 uM measured after 24 hrs by flow cytometry analysis (reference value: 34.04%); type: functional
HeLa [15] = experiment: Cytotoxicity against human HeLa cells assessed as inhibition of cell viability measured after 48 hrs by MTT assay; type: functional, cell-based
Method in brief: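 Growth was read by MTT assay and IC50 taken from dose–response curves. Values are averages of three independent experiments.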

[16] = Selectivity index, ratio of inhibition of IL-6 induced STAT3 transcriptional activity to inhibition against HEK-Blue IL-6 cells assessed as reduction in cell viability at 10 uM
HeLa [17] = experiment: Induction of apoptosis in human HeLa cells assessed as early apoptotic cells at 10 uM incubated for 24 hrs by Annexin V-FITC/PI staining based flow cytometry (reference value: 2.84%); type: functional
HeLa [18] = experiment: Antiproliferative activity against human HeLa cells assessed as cell growth inhibition measured after 48 hrs by MTT assay; type: functional, cell-based
Method in brief: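 Growth was read by MTT assay, and IC50 was taken from the dose–response curve. Values are averages of three independent experiments.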

HeLa [19] = experiment: Induction of cell cycle arrest in human HeLa cells assessed as accumulation at G0/G1 phase at 20 uM measured after 24 hrs by flow cytometry analysis (reference value: 54.16%); type: functional
[20] = Elimination Half life in Sprague-Dawley rat at 5 mg/kg, iv; type: ADME, organism-based; conditions: in vivo, read-out: beta t1/2 (converted); method in brief: as §1
[21] = Cytotoxicity against human HEK-Blue IL-6 cells assessed as cell death at 80 uM; type: cell-based; conditions: hek-blue il-6, 80 µM
[22] = Antiproliferative activity against human U87MG cells assessed as cell growth inhibition measured after 48 hrs by MTT assay; type: functional, cell-based
[23] = AUC (0 to infinity) in Sprague-Dawley rat at 5 mg/kg, iv; type: ADME, organism-based; design: route intravenous, time infinity, dose 5 mg/kg; conditions: in vivo; method in brief: as §1
Caco-2 = experiment: Antiproliferative activity against human Caco-2 cells assessed as cell growth inhibition measured after 48 hrs by MTT assay; type: functional, cell-based; conditions: Caco-2, 48 h
[24] = Half life in Sprague-Dawley rat at 25 mg/kg, IG; type: ADME, organism-based; conditions: in vivo, po; method in brief: as §1
[25] = biological target: Proto-oncogene tyrosine-protein kinase Src (Homo sapiens) (UniProt P12931); experiment: Inhibition of Src phosphorylation at Tyr416 in human Hela cells upto 80 uM after 24 hrs by Western blot analysis; type: cell-based; conditions: dose microM <=80, time […]
Chain of Proto-oncogene tyrosine-protein kinase Src (Homo sapiens) (P12931 2-536 limits assumed): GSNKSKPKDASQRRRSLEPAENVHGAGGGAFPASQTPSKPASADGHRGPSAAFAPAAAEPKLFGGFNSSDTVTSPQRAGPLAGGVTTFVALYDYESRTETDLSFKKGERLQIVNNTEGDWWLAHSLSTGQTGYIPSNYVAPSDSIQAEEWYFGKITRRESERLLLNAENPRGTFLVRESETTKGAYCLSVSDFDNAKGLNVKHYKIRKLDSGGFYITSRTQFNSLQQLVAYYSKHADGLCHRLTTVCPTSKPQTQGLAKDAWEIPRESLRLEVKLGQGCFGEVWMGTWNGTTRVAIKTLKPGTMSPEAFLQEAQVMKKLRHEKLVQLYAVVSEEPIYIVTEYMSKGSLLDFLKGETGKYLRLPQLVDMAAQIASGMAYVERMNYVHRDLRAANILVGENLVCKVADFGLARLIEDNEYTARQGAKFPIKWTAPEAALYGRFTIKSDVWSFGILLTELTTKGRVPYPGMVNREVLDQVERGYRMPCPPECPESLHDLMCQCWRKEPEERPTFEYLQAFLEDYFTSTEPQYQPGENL

HeLa [26] = experiment: Induction of apoptosis in human HeLa cells assessed as necrotic cells at 40 uM incubated for 24 hrs by Annexin V-FITC/PI staining based flow cytometry (reference value: 0.02%); type: functional
[27] = Cytotoxicity against human HEK 293T cells assessed as cell growth inhibition at 10 uM measured after 48 hrs by MTT assay; type: cell-based

## CC(=O)Oc1ccccc1C(=O)Nc1ncc([N+](=O)[O-])s1 [NITAZOXANIDE]
[1]
  half-life: 48 min
[2]
  inhibition at 48 h, 50 µM: 24.4%
[3]
  Vd/F: 0.08 L/kg
A549
  IC50: > 50 µM
[4]
  AUC(0-inf): 3200 ng·h/mL
HT-29
  IC50: > 50 µM
[5]
  IC50: 31.8 µM
[6]
  inhibition: inactive
[7]
  Activity: inactive
[8]
  Tmax: 120 min
[9]
  bioavailability: 5.7%
HeLa [10]
  Activity: 4.49%
HeLa [11]
  Activity: inactive
HeLa [12]
  Activity: inactive
[13]
  Cmax: 1000 ng/mL
HeLa [14]
  Activity: 28.45%
HeLa [15]
  IC50: 35 µM
[16]
  Selectivity Index: 2.8
HeLa [17]
  Activity: 2.34%
HeLa [18]
  IC50: 35 µM
HeLa [19]
  Activity: 69.88%
[20]
  half-life: 18 min
[21]
  Activity: Non-Toxic
[22]
  IC50: 30 µM
[23]
  AUC(0-inf): 11200 ng·h/mL
Caco-2
  IC50: 26.8 µM
[24]
  half-life: 36 min
[25]
  inhibition: inactive
HeLa [26]
  Activity: 0.06%
[27]
  inhibition at 48 h, 10 µM: -3.3%
